Laboratory results: ChEMBL document CHEMBL3861955, “Pepluane and Paraliane Diterpenoids from Euphorbia peplus with Potential Anti-inflammatory Activity” (J Nat Prod, 2016)
Residues, ends and D or L forms follow the SMILES beside them. *: point of attachment. Cbz = O=C(OCc1ccccc1)*

What was measured:
Mus musculus = species on record: Mus musculus; assay: Cytotoxicity against mouse RAW264.7 cells assessed as decrease in cell viability by MTT assay; format: toxicity, cell-based
How it was run: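 Viability measured by MTT, run alongside the LPS/NO assay in the same RAW264.7 cultures: 2 × 10^5 cells/well in RPMI-1640, 24 h preincubation, compound serial dilutions up to 100 μM, then LPS (1 μg/mL) for 18 h. Absorbance read at 595 nm.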

[1] = Antiinflammatory activity in mouse RAW264.7 cells assessed as inhibition of LPS-induced nitric oxide production after 18 hrs by Griess assay; format: functional, cell-based; conditions: RAW264.7, 18 h
How it was run: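 RAW264.7 cells seeded at 2 × 10^5 cells/well in RPMI-1640 and preincubated 24 h. Compounds added as serial dilutions from a top concentration of 100 μM, then LPS (1 μg/mL) stimulation for 18 h. Supernatant nitrite measured with Griess reagent after 5 min incubation, absorbance at 550 nm; proteasome inhibitor MG-132 used as positive control.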

For CC(=O)O[C@@H]1[C@H]2[C@@H](OC(=O)c3ccccc3)[C@@H](C)C[C@]2(O)C(=O)[C@@]2(C)[C@@H]3CC(C)(C)C(=O)[C@@H]3C[C@@]12C, the Activity (Mus musculus) was “Non-Toxic” and the IC50 [1] was 38.3 µM.

In the case of CC(=O)O[C@@H]1[C@H]2[C@@H](OC(=O)c3ccccc3)[C@@H](C)C[C@]2(O)[C@H](OC(C)=O)[C@@]2(C)[C@@H]3CC(C)(C)C(=O)[C@@H]3C[C@@]12C, the Activity (Mus musculus) is reported as “Non-Toxic” and the IC50 [1] is reported as 33.7 µM.

With CC(=O)OC[C@@]12C[C@@]3(OC(C)=O)C(=O)C=C(C)C[C@H]3[C@]1(C)[C@@H](OC(C)=O)[C@@]1(O)C[C@H](C)[C@H](OC(=O)c3ccccc3)[C@@H]1[C@H]2OC(C)=O the Activity (Mus musculus) was “Non-Toxic” and the IC50 [1] was over 50 µM.

In the case of CC(=O)O[C@@H]1[C@H]2[C@@H](OC(=O)c3ccccc3)[C@@H](C)C[C@]2(O)[C@H](OC(C)=O)[C@@]2(C)[C@@H]3CC(C)(C)C(=O)[C@]3(O)C[C@@]12C, the Activity (Mus musculus) is reported as “Non-Toxic” and the IC50 [1] is reported as 43.2 µM.

With CC(=O)O[C@@H]1[C@H]2[C@@H](OC(=O)c3ccccc3)[C@@H](C)C[C@]2(O)[C@H](OC(C)=O)[C@@]2(C)[C@@H]3CC(C)=CC(=O)[C@]3(OC(C)=O)C[C@@]12C the Activity (Mus musculus) was “Non-Toxic” and the IC50 [1] was 36.6 µM.

For CC(=O)O[C@@H]1[C@H]2[C@@H](OC(=O)c3ccccc3)[C@@H](C)C[C@]2(O)[C@H](OC(C)=O)[C@@]2(C)[C@@H]3C[C@@](C)(O)C[C@H](O)[C@]3(OC(C)=O)C[C@@]12C, the Activity (Mus musculus) was “Non-Toxic” and the IC50 [1] was over 50 µM.

For CC(=O)O[C@@H]1[C@H]2[C@@H](OC(=O)c3ccccc3)[C@@H](C)C[C@]2(O)[C@H](OC(C)=O)[C@@]2(C)[C@@H]3C[C@@](C)(OC(C)=O)C[C@H](O)[C@]3(OC(C)=O)C[C@@]12C, the Activity (Mus musculus) was “Non-Toxic” and the IC50 [1] was over 50 µM.

In the case of CC(=O)O[C@H]1C[C@](C)(O)C[C@@H]2[C@@]1(OC(C)=O)C[C@@]1(C)[C@H](OC(C)=O)[C@H]3[C@@H](OC(=O)c4ccccc4)[C@@H](C)C[C@]3(O)[C@H](OC(C)=O)[C@@]21C, the Activity (Mus musculus) is reported as “Non-Toxic” and the IC50 [1] is reported as over 50 µM.

In the case of CC(=O)O[C@H]1C[C@](C)(O)C[C@@H]2[C@@]1(O)C[C@@]1(C)[C@H](OC(C)=O)[C@H]3[C@@H](OC(=O)c4ccccc4)[C@@H](C)C[C@]3(O)[C@H](OC(C)=O)[C@@]21C, the Activity (Mus musculus) is reported as “Non-Toxic” and the IC50 [1] is reported as over 50 µM.

In the case of CC(=O)O[C@H]1C[C@](C)(O)C[C@@H]2[C@@]1(OC(C)=O)C[C@@]1(C)[C@H](OC(C)=O)[C@H]3[C@@H](OC(=O)c4ccccc4)[C@@H](C)[C@@H](OC(C)=O)[C@]3(O)[C@H](OC(C)=O)[C@@]21C, the Activity (Mus musculus) is reported as “Non-Toxic” and the IC50 [1] is reported as over 50 µM.

For CC(=O)O[C@@H]1[C@H]2[C@@H](OC(=O)c3ccccc3)[C@@H](C)C[C@]2(O)[C@H](OC(C)=O)[C@@]2(C)[C@@H]3C[C@](C)(O)CC(=O)[C@]3(OC(C)=O)C[C@@]12C, the Activity (Mus musculus) was “Non-Toxic” and the IC50 [1] was over 50 µM.

With CC(=O)O[C@@H]1[C@H]2[C@@H](OC(=O)c3ccccc3)[C@@H](C)C[C@]2(O)[C@H](OC(C)=O)[C@@]2(C)[C@@H]3C[C@@](C)(O)CC(=O)[C@]3(OC(C)=O)C[C@@]12C the Activity (Mus musculus) was “Non-Toxic” and the IC50 [1] was over 50 µM.

CC(C)C[C@@H](C=O)NC(=O)[C@H](CC(C)C)NC(=O)[C@H](CC(C)C)NC(=O)OCc1ccccc1 [MG-132] (Cbz-Leu-Leu-Leu-aldehyde) gave an IC50 [1] of 0.18 µM.

For CC(=O)OC[C@@]12C[C@@]3(OC(C)=O)C(=O)C(C)(C)C[C@H]3[C@]1(C)[C@@H](OC(C)=O)[C@@]1(O)C[C@H](C)[C@H](OC(=O)c3ccccc3)[C@@H]1[C@H]2OC(C)=O, the Activity (Mus musculus) was “Non-Toxic” and the IC50 [1] was over 50 µM.

With CC(=O)O[C@H]1C[C@](C)(OC(C)=O)C[C@@H]2[C@@]1(OC(C)=O)C[C@@]1(C)[C@H](OC(C)=O)[C@H]3[C@@H](OC(=O)c4ccccc4)[C@@H](C)C[C@]3(O)[C@H](OC(C)=O)[C@@]21C the Activity (Mus musculus) was “Non-Toxic” and the IC50 [1] was 37.1 µM.

With CC(=O)O[C@@H]1[C@H]2[C@@H](OC(=O)c3ccccc3)[C@@H](C)C[C@]2(O)[C@H](OC(C)=O)[C@@]2(C)[C@@H]3C[C@@](C)(OC(C)=O)CC(=O)[C@]3(OC(C)=O)C[C@@]12C the Activity (Mus musculus) was “Non-Toxic” and the IC50 [1] was 47.5 µM.

For CC(=O)O[C@H]1C[C@](C)(O)C[C@@H]2[C@@]1(OC(C)=O)C[C@@]1(C)[C@H](OC(C)=O)[C@H]3[C@@H](O)[C@@H](C)C[C@]3(O)[C@H](OC(C)=O)[C@@]21C, the Activity (Mus musculus) was “Non-Toxic” and the IC50 [1] was over 50 µM.

In the case of CC(=O)O[C@@H]1[C@H]2[C@@H](OC(=O)c3ccccc3)[C@@H](C)C[C@]2(O)[C@H](OC(C)=O)[C@@]2(C)[C@@H]3CC(C)(C)C(=O)[C@]3(OC(C)=O)C[C@@]12C, the Activity (Mus musculus) is reported as “Non-Toxic” and the IC50 [1] is reported as 29.9 µM.
